Key:
Aspergillus parasiticus [1] = experiment: Fungicidal activity against Aspergillus parasiticus CECT 2681 at 0.2 mg/disk after 72 hrs by paper disk-agar diffusion method; format: functional
Method in brief: (§1)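 Fungi were grown on potato dextrose agar (PDA) for 7 days at 28 °C. Conidia were suspended to ~10⁶/mL in 0.05% Tween 80 in sterile water, and 1 mL was mixed into 15 mL PDA. Four 0.5 cm paper disks (0.2 mg/disk) were placed on the set agar. Controls were vehicle-only disks and benomyl at species-dependent doses. The inhibition zone was read in mm at 72 h as the mean ± SE of three independent experiments.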

[2] = test system: Phytophthora citrophthora; experiment: Fungicidal activity against Phytophthora citrophthora CECT 2353 at 0.2 mg/disk after 72 hrs by paper disk-agar diffusion method; format: functional; method in brief: as §1
Trichoderma viride [3] = experiment: Fungicidal activity against Trichoderma viride CECT 2423 at 0.2 mg/disk after 72 hrs by paper disk-agar diffusion method; format: functional; method in brief: as §1
Geotrichum candidum = experiment: Fungicidal activity against Geotrichum candidum CCM 245 at 0.2 mg/disk after 72 hrs by paper disk-agar diffusion method; format: functional; method in brief: as §1
Fusarium culmorum [4] = experiment: Fungicidal activity against Fusarium culmorum CCM 172 at 0.2 mg/disk after 72 hrs by paper disk-agar diffusion method; format: functional; method in brief: as §1
Escherichia coli [5] = experiment: Bactericidal activity against Escherichia coli CECT 100 at 0.2 mg/disk after 24 hrs by paper disk-agar diffusion method relative to control; format: functional
Escherichia coli [6] = experiment: Bactericidal activity against Escherichia coli CECT 100 at 0.2 mg/disk after 24 hrs by paper disk-agar diffusion method; format: functional
Method in brief: (§2)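 Each bacterial strain was taken from a 24-h culture on solid medium, reactivated in Nutrient Broth, and grown a further 24 h at 28 or 37 °C depending on the strain. 1 mL of suspension was mixed with 15 mL Plate Count Agar. Four 0.5 cm paper disks (0.2 mg/disk) were placed on the set agar. Controls were vehicle-only disks and tetracycline. Plates were incubated 24 h, dark, 28 or 37 °C. The inhibition zone was read in mm as the mean ± SE of three independent experiments.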

[7] = test system: Pectobacterium carotovorum; experiment: Bactericidal activity against Erwinia carotovora CECT 225 at 0.2 mg/disk after 24 hrs by paper disk-agar diffusion method; format: functional; method in brief: as §2
Escherichia coli [8] = experiment: Bactericidal activity against Escherichia coli CECT 405 at 0.2 mg/disk after 24 hrs by paper disk-agar diffusion method; format: functional; method in brief: as §2
Salmonella typhi [9] = experiment: Bactericidal activity against Salmonella typhi CECT 409 at 0.2 mg/disk after 24 hrs by paper disk-agar diffusion method; format: functional, Salmonella enterica subsp. enterica serovar Typhi
Method in brief: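 Paper disk-agar diffusion, run in triplicate. 24-h culture reactivated in nutrient broth and grown a further 24 h at 28 or 37 °C by species. 1 mL suspension mixed into 15 mL plate count agar. Four 0.5 cm disks placed per plate, incubated 24 h in the dark. Inhibition zone (mm) reported as mean ± SE of three independent experiments; vehicle disks as negative control.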

Enterococcus faecalis [10] = experiment: Bactericidal activity against Enterococcus faecalis CECT 481 at 0.2 mg/disk after 24 hrs by paper disk-agar diffusion method; format: functional; method in brief: as §2
Staphylococcus aureus [11] = experiment: Bactericidal activity against Staphylococcus aureus CECT 86 at 0.2 mg/disk after 24 hrs by paper disk-agar diffusion method; format: functional; method in brief: as §2
Bacillus cereus [12] = experiment: Bactericidal activity against Bacillus cereus CECT 148 at 0.2 mg/disk after 24 hrs by paper disk-agar diffusion method; format: functional; method in brief: as §2
Bacillus cereus [13] = experiment: Bactericidal activity against Bacillus cereus CECT 148 at 0.2 mg/disk after 24 hrs by paper disk-agar diffusion method relative to control; format: functional
Escherichia coli [14] = experiment: Bactericidal activity against Escherichia coli CECT 405 at 0.2 mg/disk after 24 hrs by paper disk-agar diffusion method relative to control; format: functional
Salmonella typhi [15] = experiment: Bactericidal activity against Salmonella typhi CECT 409 at 0.2 mg/disk after 24 hrs by paper disk-agar diffusion method relative to control; format: functional, Salmonella enterica subsp. enterica serovar Typhi
Staphylococcus aureus [16] = experiment: Bactericidal activity against Staphylococcus aureus CECT 86 at 0.2 mg/disk after 24 hrs by paper disk-agar diffusion method relative to control; format: functional
[17] = test system: Pectobacterium carotovorum; experiment: Bactericidal activity against Erwinia carotovora CECT 225 at 0.2 mg/disk after 24 hrs by paper disk-agar diffusion method relative to control; format: functional
Enterococcus faecalis [18] = experiment: Bactericidal activity against Enterococcus faecalis CECT 481 at 0.2 mg/disk after 24 hrs by paper disk-agar diffusion method relative to control; format: functional
Aspergillus parasiticus [19] = experiment: Fungicidal activity against Aspergillus parasiticus CECT 2681 at 1 ug/disk after 72 hrs by paper disk-agar diffusion method; format: functional; settings: CECT 2681, 72 h, read-out: IZ
Method in brief: (§3)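 Fungi grown on potato dextrose agar for 7 days at 28 °C. Conidia suspended to about 10⁶/mL in 0.05% Tween 80 in sterile water. 1 mL suspension added to 15 mL PDA; four impregnated 0.5 cm disks placed after setting. Inhibition zone measured at 72 h; mean ± SE of three independent experiments. Vehicle disks as negative control; benomyl dose set per fungal species.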

[20] = test system: Phytophthora citrophthora; experiment: Fungicidal activity against Phytophthora citrophthora CECT 2353 at 1.5 ug/disk after 72 hrs by paper disk-agar diffusion method; format: functional; settings: CECT 2353, 72 h, read-out: IZ; method in brief: as §3
Trichoderma viride [21] = experiment: Fungicidal activity against Trichoderma viride CECT 2423 at 1 ug/disk after 72 hrs by paper disk-agar diffusion method; format: functional; settings: CECT 2423, 72 h, read-out: IZ; method in brief: as §3
Fusarium culmorum [22] = experiment: Fungicidal activity against Fusarium culmorum CCM 172 at 10 ug/disk after 72 hrs by paper disk-agar diffusion method; format: functional; settings: CCM 172, 72 h, read-out: IZ; method in brief: as §3

SMILES	inhibition zone (IZ) (Aspergillus parasiticus [1])	inhibition zone (IZ) [2]	inhibition zone (IZ) (Trichoderma viride [3])	inhibition zone (IZ) (Geotrichum candidum)	inhibition zone (IZ) (Fusarium culmorum [4])	Activity (Escherichia coli [5])	inhibition zone (IZ) (Escherichia coli [6])	inhibition zone (IZ) [7]	inhibition zone (IZ) (Escherichia coli [8])	inhibition zone (IZ) (Salmonella typhi [9])	inhibition zone (IZ) (Enterococcus faecalis [10])	inhibition zone (IZ) (Staphylococcus aureus [11])	inhibition zone (IZ) (Bacillus cereus [12])	also measured
COc1cc2c(cc1OC)C(CCCCCOC(=O)Nc1ccccc1)N(C)CC2 (configuration not stated)	0 mm	0 mm	5.75 mm	6.25 mm	7 mm	59%	15.17 mm	10.67 mm	12.33 mm	12 mm	14.17 mm	15 mm	12.67 mm	
COc1cc2c(cc1OC)C(CCCCCOC(=O)CCc1ccc(F)cc1)N(C)CC2 (configuration not stated)	0 mm	6 mm	8.33 mm	8.33 mm	7.67 mm	46%	11.83 mm	11.67 mm	8.83 mm	9.17 mm	9.33 mm	10.33 mm	11.33 mm	Activity (Bacillus cereus [13]): 49%
COc1cc2c(cc1OC)C(CCCCCOC(=O)Nc1ccc(Cl)cc1)N(C)CC2 (configuration not stated)	0 mm	0 mm	8.67 mm	10.33 mm	7.33 mm		13.17 mm	12.5 mm	17.33 mm	16.33 mm	18 mm	17.33 mm	14.33 mm	Activity (Escherichia coli [14]): 68%; Activity (Salmonella typhi [15]): 67%
COc1ccc(NC(=O)OCCCCCC2c3cc(OC)c(OC)cc3CCN2C)cc1 (configuration not stated)	0 mm	0 mm	6.17 mm	6.67 mm	0 mm		11.67 mm	9.67 mm	13.33 mm	11.33 mm	14.67 mm	13.67 mm	10.33 mm	Activity (Escherichia coli [14]): 52%; Activity (Staphylococcus aureus [16]): 51%
COc1cc2c(cc1OC)C(CCCCCOC(=O)Nc1ccc(F)cc1)N(C)CC2 (configuration not stated)							12.33 mm	22.33 mm	12 mm	14.67 mm	20 mm	14 mm	14.33 mm	Activity [17]: 64%; Activity (Enterococcus faecalis [18]): 64%
CCCCNC(=O)n1c(NC(=O)OC)nc2ccccc21 [BENOMYL]				0 mm										zone of inhibition at 1 µg/disc (Aspergillus parasiticus [19]): 18 mm; zone of inhibition at 1.5 µg/disc [20]: 24.5 mm; zone of inhibition at 1 µg/disc (Trichoderma viride [21]): 22 mm; zone of inhibition at 10 µg/disc (Fusarium culmorum [22]): 18 mm
COc1cc2c(cc1OC)C(CCCCCO)N(C)CC2 (configuration not stated)						62%	16 mm	8 mm	11.33 mm	12.33 mm	10.33 mm	10.67 mm	0 mm	

Source: ChEMBL document CHEMBL2385053, “Novel isoquinoline derivatives as antimicrobial agents” (2013)
